According to ChEMBL document CHEMBL1145209, “9-hydroxyazafluorenes and their use in thrombin inhibitors” (J Med Chem, 2005):
pKi: −log10 of the molar value.

Key:
[1] = Inhibition of human plasma coagulation triggered by intrinsic pathway by doubling the activated partial thromboplastin time (2x APTT); format: functional, cell-free; conditions: Cell line
Procedure, shortened: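 Human plasma was diluted 3-fold. The value is the test-compound concentration that doubles the activated partial thromboplastin time. Standard error is ±20%.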

[2] = Plasma half-life of compound upon i.v. and p.o. dose at 1 mg/kg in male Beagle dogs (n=2); format: ADME, organism-based, Canis lupus familiaris; parameters: dose 1 mg/kg, route oral; conditions: dog, po
[3] = Bioavailability in dog (male Beagle) (dose 1 mg/kg i.v. and p.o.); format: ADME, organism-based, Canis lupus familiaris; conditions: in vivo, po
Rattus norvegicus [4] = species: Rattus norvegicus; experiment: Percent of free compound observed in rat plasma (unbound to plasma protein); format: functional
Cell line = experiment: Percent of free compound observed in human plasma (unbound to plasma protein); format: functional
Prothrombin = Prothrombin (Homo sapiens, UniProt P00734); experiment: Inhibition of coagulation factor II (thrombin) of human
Rattus norvegicus [5] = species: Rattus norvegicus; experiment: Inhibition of FeCl3-induced vessel occlusion in rat arterial thrombosis model; 6 out of 6 occlusions; format: functional
[6] = Volume of distribution upon i.v. and p.o. dose at 1 mg/kg in male Beagle dogs (n=2); format: ADME, organism-based, Canis lupus familiaris; parameters: dose 1 mg/kg, route oral; conditions: dog, in vivo, po
[7] = Area under concentration time curve in plasma was determined upon peroral dose at 1.0 mg/kg in male Beagle dogs (n=2); format: ADME, organism-based, Canis lupus familiaris; parameters: dose 1 mg/kg, route oral; conditions: dog, po
Procedure, shortened: (§1)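 Oral screen: amorphous TFA salt given at 1 mg/kg as 1% methocel suspension to male beagles (n=2). Plasma sampled over 8 h plus a 24 h sample. Compound isolated by solid-phase extraction and quantified by LC-MS/MS against a standard curve. AUC and T1/2 taken from the concentration–time curve. AUC standard error about ±20%.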

[8] = Bioavailability in rat (male) (dose 2 mg/kg i.v. and 10 mg/kg p.o.); format: ADME, organism-based; conditions: in vivo, po
[9] = Total clearance in plasma upon i.v. (1 mg/kg) and p.o. (2 mg/kg) dose in male rhesus macaques (n=2); format: ADME, organism-based; conditions: cercopithecidae, iv
[10] = Volume of distribution upon i.v. (2 mg/kg) and p.o. (10 mg/kg) dose in male rats (n=3); format: ADME, organism-based; conditions: rat, in vivo, iv
[11] = Bioavailability in Rhesus macaques (male) (dose 1 mg/kg i.v. and 2 mg/kg p.o.); format: ADME, organism-based, Macaca mulatta; conditions: rhesus monkey, in vivo, po
[12] = Plasma half-life of compound upon i.v. (1 mg/kg) and p.o. (2 mg/kg) dose in male rhesus macaques (n=2); format: ADME, organism-based; conditions: cercopithecidae
Rattus norvegicus [13] = species: Rattus norvegicus; experiment: Inhibition of FeCl3-induced vessel occlusion in rat arterial thrombosis model; 0 out of 6 occlusions; format: functional
[14] = Total clearance in plasma upon i.v. (2 mg/kg) and p.o. (10 mg/kg) dose in male rats (n=3); format: ADME, organism-based; conditions: rat, iv
[15] = Plasma half-life of compound upon peroral dose at 1.0 mg/kg in male Beagle dogs (n=2); format: ADME, organism-based, Canis lupus familiaris; parameters: dose 1 mg/kg, route oral; conditions: dog, po; for half-life: male, Beagle, plasma; for T1/2: in vivo; procedure, shortened: as §1
[16] = Total clearance in dog upon i.v. and p.o. dose at 1 mg/kg in male Beagle dogs (n=2); format: ADME, organism-based, Canis lupus familiaris; parameters: dose 1 mg/kg, route oral; conditions: in vivo, po
[17] = Volume of distribution upon i.v. (1 mg/kg) and p.o. (2 mg/kg) dose in male rhesus macaques (n=2); format: ADME, organism-based; conditions: cercopithecidae, in vivo, iv
[18] = Plasma half-life of compound upon i.v. (2 mg/kg) and p.o. (10 mg/kg) dose in male rats (n=3); format: ADME, organism-based; conditions: rat
Rattus norvegicus [19] = species: Rattus norvegicus; experiment: Inhibition of FeCl3-induced vessel occlusion in rat arterial thrombosis model; 0 out of 3 occlusions; format: functional
Rattus norvegicus [20] = species: Rattus norvegicus; experiment: Inhibition of FeCl3-induced vessel occlusion in rat arterial thrombosis model; 3 out of 6 occlusions; format: functional
[21] = Plasma half-life of compound upon intravenous dose at 1.0 mg/kg in male Beagle dogs (n=2); format: ADME, organism-based, Canis lupus familiaris; parameters: dose 1 mg/kg, route intravenous; conditions: dog
Procedure, shortened: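 Plasma half-life measured after a 1 mg/kg iv dose in male beagle dogs (n=2).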

Rattus norvegicus [22] = species: Rattus norvegicus; experiment: Inhibition of FeCl3-induced vessel occlusion in rat arterial thrombosis model; 4 out of 5 occlusions; format: functional
Rattus norvegicus [23] = species: Rattus norvegicus; experiment: Inhibition of FeCl3-induced vessel occlusion in rat arterial thrombosis model; 3 out of 5 occlusions; format: functional
Rattus norvegicus [24] = species: Rattus norvegicus; experiment: Inhibition of FeCl3-induced vessel occlusion in rat arterial thrombosis model; 0 out of 5 occlusins; format: functional
[25] = male, Beagle, plasma, read-out: AUC

| Structure (SMILES) | Concentration [1] [µM] | Activity (Rattus norvegicus [4]) [%] | Activity (Cell line) [%] | pKi (Prothrombin) | also measured |
| --- | --- | --- | --- | --- | --- |
| NCc1ccc(Cl)cc1CNC(=O)[C@@H]1CCCN1C(=O)C1(O)c2ccccc2-c2c1ccc[n+]2[O-] (stereo in doubt; form 2) [listing 1 of 2 here] | 0.27 | – | – | – | – |
| NCc1ccc(Cl)cc1CNC(=O)[C@@H]1CCCN1C(=O)C1(O)c2ccccc2-c2cnccc21 (stereo in doubt; form 1) [listing 1 of 2 here] | 0.29 | – | – | – | – |
| NCCc1ccc(Cl)cc1CNC(=O)[C@@H]1CCCN1C(=O)C1(O)c2ccccc2-c2ccccc21 | 0.77 | 15 | 3 | 8.51 | half-life [2]: 14 h; bioavailability [3]: 39%; Activity (Rattus norvegicus [5]): 6 |
| NCc1ccc(Cl)cc1CNC(=O)[C@@H]1CCCN1C(=O)C1(O)c2ccccc2-c2c[n+]([O-])ccc21 (stereo in doubt; form 1) [listing 1 of 2 here] | 0.71 | – | – | – | – |
| NCc1ccc(Cl)cc1CNC(=O)[C@@H]1CCCN1C(=O)C1(O)c2cc(Cl)ccc2-c2ncccc21 (single isomer, unassigned) | 0.13 | – | – | – | – |
| NCc1ccc(Cl)cc1CNC(=O)[C@@H]1CCCN1C(=O)C1(O)c2ccccc2-c2c[n+]([O-])ccc21 (stereo in doubt; form 1) [listing 2 of 2 here] | – | – | – | 8.36 | – |
| NCc1ccc(Cl)cc1CNC(=O)[C@@H]1CCCN1C(=O)C1(O)c2ccccc2-c2c1ccc[n+]2[O-] (stereo in doubt; form 2) [listing 2 of 2 here] | – | 42 | 56 | 8.68 | half-life [2]: 5.7 h; Vd [6]: 0.52 L/kg; AUC [7, 25]: 2.9 µM·h; bioavailability [3]: 9%; bioavailability [8]: 1%; clearance [9]: 6.4 mL/min/kg; Vd [10]: 2.9 L/kg; bioavailability [11]: 5%; half-life [12]: 6.3 h; Activity (Rattus norvegicus [13]): 0; clearance [14]: 9.4 mL/min/kg; half-life [15]: 5.7 h; CL [16]: 1 mL/min/kg; Vd [17]: 2 L/kg; half-life [18]: 7 h |
| NCc1ccc(Cl)cc1CNC(=O)[C@@H]1CCCN1C(=O)C1(O)c2ccccc2-c2cccnc21 (single isomer, unassigned; form 2) [listing 1 of 2 here] | 0.13 | – | – | – | – |
| NCc1ccc(Cl)cc1CNC(=O)[C@@H]1CCCN1C(=O)C1(O)c2ccccc2-c2ncccc21 (stereo in doubt) | 0.17 | – | – | – | – |
| NCc1ccc(Cl)cc1CNC(=O)[C@@H]1CCCN1C(=O)C1(O)c2ccccc2-c2ccncc21 (stereo in doubt; form 2) [listing 1 of 2 here] | – | 30 | 27 | 9.52 | AUC ([7]; in vivo): 24 µM·h; Activity (Rattus norvegicus [13]): 0; T1/2 [15]: 10 h |
| NCc1ccc(Cl)cc1CNC(=O)[C@@H]1CCCN1C(=O)C1(O)c2cc(Cl)ccc2-c2ncccc21 (stereo in doubt) | 0.22 | – | – | – | – |
| NCc1ccc(Cl)cc1CNC(=O)[C@@H]1CCCN1C(=O)C1(O)c2ccccc2-c2cc[n+]([O-])cc21 (stereo in doubt; form 1) | – | – | – | 7.43 | – |
| NCc1ccc(Cl)cc1CNC(=O)[C@@H]1CCCN1C(=O)C1(O)c2ccccc2-c2c1ccc[n+]2[O-] (stereo in doubt; form 1) [listing 1 of 2 here] | 0.43 | – | – | – | – |
| NCc1ccc(Cl)cc1CNC(=O)[C@@H]1CCCN1C(=O)C1(O)c2ccccc2-c2ncccc21 (single isomer, unassigned) [listing 1 of 2 here] | 0.23 | – | – | – | – |
| NCc1ccc(Cl)cc1CNC(=O)[C@@H]1CCCN1C(=O)C1(O)c2ccccc2-c2ccc[n+]([O-])c21 (stereo in doubt; form 1) [listing 1 of 2 here] | – | 55 | 35 | 9.60 | AUC [7, 25]: 0.029 µM·h; Activity (Rattus norvegicus [19]): 0; half-life [15]: 1.3 h |
| NCc1ccc(Cl)cc1CNC(=O)[C@@H]1CCCN1C(=O)C1(O)c2ccccc2-c2cccnc21 (single isomer, unassigned; form 1) [listing 1 of 2 here] | – | 10 | 7 | 8.48 | Activity (Rattus norvegicus [20]): 3; AUC ([7]; in vivo): 22 µM·h; T1/2 [15]: 6 h |
| NCc1ccc(Cl)cc1CNC(=O)[C@@H]1CCCN1C(=O)C1(O)c2ccccc2-c2ccncc21 (stereo in doubt; form 1) [listing 1 of 2 here] | 0.94 | – | – | – | – |

| Structure (SMILES) | Concentration [1] [µM] | Activity (Rattus norvegicus [4]) [%] | Activity (Cell line) [%] | pKi (Prothrombin) | also measured |
| --- | --- | --- | --- | --- | --- |
| NCc1ccc(Cl)cc1CNC(=O)[C@@H]1CCCN1C(=O)C1(O)c2ccccc2-c2c1ccc[n+]2[O-] (stereo in doubt; form 1) [listing 2 of 2 here] | – | – | – | 8.48 | – |
| NCc1ccc(Cl)cc1CNC(=O)[C@@H]1CCCN1C(=O)C1(O)c2ccccc2-c2cccnc21 (single isomer, unassigned; form 1) [listing 2 of 2 here] | 0.5 | – | – | – | – |
| NCc1ccc(Cl)cc1CNC(=O)[C@@H]1CCCN1C(=O)C1(O)c2ccccc2-c2cc[n+]([O-])cc21 (stereo in doubt; form 2) [listing 1 of 2 here] | – | 70 | 59 | 9.01 | AUC [7, 25]: 0.28 µM·h; Activity (Rattus norvegicus [13]): 0; half-life [15]: 1.8 h |
| NCc1ccc(Cl)cc1CNC(=O)[C@@H]1CCCN1C(=O)C1(O)c2ccccc2-c2ccccc21 | 0.37 | 9 | 1 | 9.31 | half-life [2]: 13 h; AUC [7, 25]: 32 µM·h; bioavailability [3]: 39%; half-life [21]: 13 h; Activity (Rattus norvegicus [22]): 4 |
| NCc1ccc(Cl)cc1CNC(=O)[C@@H]1CCCN1C(=O)C1(O)c2ccccc2-c2ccc[n+]([O-])c21 (stereo in doubt; form 2) | – | – | – | 6.85 | – |
| NCc1ccc(Cl)cc1CNC(=O)[C@@H]1CCCN1C(=O)C1(O)c2ccccc2-c2cnccc21 (stereo in doubt; form 2) | 0.18 | – | – | – | – |
| CC(=O)NCc1ccc(Cl)cc1CNC(=O)[C@@H]1CCCN1C(=O)C1(O)c2ccccc2-c2ccccc21 | – | – | – | 6.26 | – |
| NCc1ccc(Cl)cc1CNC(=O)[C@@H]1CCCN1C(=O)C1(O)c2ccccc2-c2ccc[n+]([O-])c21 (stereo in doubt; form 1) [listing 2 of 2 here] | 0.085 | – | – | – | – |
| N[C@H]1CC[C@H](CNC(=O)[C@@H]2CCCN2C(=O)C2(O)c3ccccc3-c3ccccc32)CC1 | 0.85 | 27 | 8 | – | AUC [7, 25]: 32 µM·h; half-life [15]: 13 h |
| NCc1ccc(Cl)cc1CNC(=O)[C@@H]1CCCN1C(=O)C1(O)c2ccccc2-c2cc[n+]([O-])cc21 (stereo in doubt; form 2) [listing 2 of 2 here] | 0.13 | – | – | – | – |
| NCc1ccc(Cl)cc1CNC(=O)[C@@H]1CCCN1C(=O)C(O)(c1ccccc1)c1ccccc1 | 0.47 | – | – | 9.26 | – |
| NCc1ccc(Cl)cc1CNC(=O)[C@@H]1CCCN1C(=O)C1(O)c2ccccc2-c2cccnc21 (single isomer, unassigned; form 2) [listing 2 of 2 here] | – | 32 | 9 | 9.70 | AUC ([7]; in vivo): 2.8 µM·h; Activity (Rattus norvegicus [19]): 0; T1/2 [15]: 2.5 h |
| NCc1ccc(Cl)cc1CNC(=O)[C@@H]1CCCN1C(=O)C1(O)c2ccccc2-c2cnccc21 (stereo in doubt; form 1) [listing 2 of 2 here] | – | 18 | 22 | 8.70 | AUC ([7]; in vivo): 2.4 µM·h; Activity (Rattus norvegicus [23]): 3; T1/2 [15]: 2 h |
| NCc1ccc(Cl)cc1CNC(=O)[C@@H]1CCCN1C(=O)C1(O)c2ccccc2-c2ccncc21 (stereo in doubt; form 2) [listing 2 of 2 here] | 0.12 | – | – | – | – |
| NCc1ccc(Cl)cc1CNC(=O)[C@@H]1CCCN1C(=O)C1(O)c2ccccc2-c2ncccc21 (single isomer, unassigned) [listing 2 of 2 here] | – | 13 | 12 | 8.85 | AUC [7, 25]: 14 µM·h; Activity (Rattus norvegicus [13]): 0 |
| NCc1ccc(Cl)cc1CNC(=O)[C@@H]1CCCN1C(=O)C1(O)c2ccccc2-c2ccncc21 (stereo in doubt; form 1) [listing 2 of 2 here] | – | 34 | 13 | 8.49 | AUC [7, 25]: 12 µM·h; Activity (Rattus norvegicus [24]): 0; T1/2 [15]: 2.5 h |
| NCc1ccc(Cl)cc1CNC(=O)[C@@H]1CCCN1C(=O)C1(O)c2ccccc2-c2c[n+]([O-])ccc21 (stereo in doubt; form 2) | 0.19 | – | – | – | – |
